Screening results: PubChem, Broad Institute
Shown are actives, neighbours in structure and some others; about 2.9% of the full set was active somewhere.
CAL PDZ FP-1 = human CAL PDZ-peptide interaction inhibition | Q9HD26 | purified CAL PDZ, TMR-peptide fluorescence polarization, 1 h | inhibition, % at 20 µM | 0.02% of 330,000 active | AID 504414;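 active means highest replicate inhibition of at least 40%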
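Material – purified CerCALP PDZ construct · Detection – FP readout, S and P plane fluorescence · Measure – percent inhibition from loss of millipolarization · Controls – unlabelled peptide for full inhibition, DMSO wells as neutral · Probe or stimulus – TMR-labelled reporter peptide T*-PRC34 bound in PDZ groove · Times – 1 h at RT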
DENV2 CPE rescue = DENV2-induced cell death inhibition; DENV2-infected cells, cytopathic effect rescue, plate reader; CPE inhibition, % at 9.99 µM; 1.7% of 350,000 active; in the data active means CPE inhibition above about 20%, passing the limit was not always enough; tested in BHK-21 cells
S100A4 inh HTS = inhibitors of human S100A4 binding to myosin IIA peptide. P26447. S100A4/TAMRA-MyoIIA peptide fluorescence polarization. inhibition, % at 10.7 µM. 0.14% of 360,000 active. AID 652163;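 active means mean inhibition of at least 70% across replicates, with every replicate also reaching that level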
Target sequence (P26447 whole entry, looked up): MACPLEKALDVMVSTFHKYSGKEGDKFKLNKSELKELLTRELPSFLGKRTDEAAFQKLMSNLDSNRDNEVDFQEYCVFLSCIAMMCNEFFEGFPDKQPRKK
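Assay system: human S100A4 monomer with TAMRA-labelled myosin IIA peptide / Buffer or medium: Calcium-containing HEPES buffer, pH 7.2 / Reagent: TAMRA-labelled myosin IIA heavy-chain peptide probe, 5 nM / Compound: one dose per compound / Timing: polarization read 5 min after assay mix addition, stable 5–60 min / Benchmarks: neutral control DMSO, positive control TFP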
SIRT5 inh = blocks human SIRT5 desuccinylation of peptide; inhibition, % at 15 µM; 1.1% of 330,000 active; Purified SirT5, succinyl-peptide AMC, trypsin-coupled fluorescence; AID 652115; Q9NXA8; in the data active means inhibition above about 15%
Target sequence (Q9NXA8 whole entry, looked up): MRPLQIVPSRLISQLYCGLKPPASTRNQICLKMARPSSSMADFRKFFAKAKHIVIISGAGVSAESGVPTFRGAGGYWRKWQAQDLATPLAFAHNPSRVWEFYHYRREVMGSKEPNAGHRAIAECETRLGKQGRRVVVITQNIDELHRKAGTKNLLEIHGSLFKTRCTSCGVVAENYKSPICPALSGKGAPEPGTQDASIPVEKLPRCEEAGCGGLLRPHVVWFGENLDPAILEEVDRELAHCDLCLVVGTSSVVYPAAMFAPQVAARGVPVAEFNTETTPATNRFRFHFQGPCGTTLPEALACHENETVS
CAL PDZ FP-2 = CAL PDZ (human) peptide binding inhibition; Q9HD26; 0.92% of 300,000 active; purified CAL PDZ, TMR-peptide fluorescence polarization, 1 h; inhibition, % at 24.9 µM;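 active means mean inhibition of at least 30% with at least half of replicates also reaching 30%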
ERAP1 inh = ERAP1 (human) enzyme inhibition | inhibition, % at 10.7 µM | AID 652197 | recombinant ERAP1, Leu-AMC fluorescence, 60 min | 0.15% of 340,000 active;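 active means mean replicate inhibition of at least 30%, or all replicates individually reaching that 30% level; inactive means mean below 30% and not every replicate reaching it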
Numbers stand for hits.

Screening O=C(O)CC1=C(Nc2ccccc2)C(=O)N(c2ccccc2)C1c1ccc(Br)cc1 (centres undefined) returned CAL PDZ FP-1 inactive, DENV2 CPE rescue inactive, S100A4 inh HTS inactive, SIRT5 inh 17, CAL PDZ FP-2 inactive and ERAP1 inh inactive.
Screening CON(C)C(=O)/C=C/CCCCNC(=O)OC(C)(C)C returned CAL PDZ FP-1 inactive, DENV2 CPE rescue 37, S100A4 inh HTS inactive and CAL PDZ FP-2 inactive.
For C[C@H]1CN([C@@H](C)CO)S(=O)(=O)c2ccc(C3=CCCCC3)cc2O[C@@H]1CN(C)C(=O)Nc1ccc2c(c1)OCO2 the results were DENV2 CPE rescue inactive, S100A4 inh HTS inactive, SIRT5 inh inactive and ERAP1 inh inactive.
C[C@@H]1CCCCO[C@H](CN(C)S(=O)(=O)c2ccccc2)[C@H](C)CN([C@@H](C)CO)C(=O)c2cc(NC(=O)Nc3ccc(F)cc3)ccc2O1 was read as DENV2 CPE rescue inactive, S100A4 inh HTS inactive, SIRT5 inh inactive and ERAP1 inh inactive.
For CC(=O)N1[C@H](CO)[C@H](c2ccc(-c3cccnc3)cc2)[C@H]1CNC(=O)C1CC1 the results were DENV2 CPE rescue 47, S100A4 inh HTS inactive, SIRT5 inh inactive and ERAP1 inh inactive.
`C[C@@H]1CN([C@H](C)CO)S(=O)(=O)c2ccc(C#Cc3ccccc3)cc2O[C@H]1CN(C)C(=O)CN(C)C` gave DENV2 CPE rescue 24, S100A4 inh HTS inactive, SIRT5 inh inactive and ERAP1 inh inactive.
Screening c1ccc(-c2cc(-c3ccc(N4CCOCC4)cc3)nc3ccccc23)cc1 returned CAL PDZ FP-1 inactive and CAL PDZ FP-2 37.
CO[C@@H]1CN(C)C(=O)c2ccc(NC(=O)Nc3ccc4c(c3)OCO4)cc2OC[C@H](C)NC[C@H]1C was read as DENV2 CPE rescue inactive, S100A4 inh HTS inactive, SIRT5 inh inactive and ERAP1 inh inactive.
Cc1ccc(S(=O)(=O)N(CC(=O)NCc2ccc(F)cc2)C(=O)N2CCN(C)CC2)cc1 was read as CAL PDZ FP-1 inactive, DENV2 CPE rescue 31.0, S100A4 inh HTS inactive, SIRT5 inh inactive, CAL PDZ FP-2 inactive and ERAP1 inh inactive.
`CN(C)C(=O)C[C@H]1C=C[C@H](NC(=O)C2CCOCC2)[C@@H](CO)O1` gave DENV2 CPE rescue inactive, S100A4 inh HTS inactive, SIRT5 inh inactive and ERAP1 inh inactive.
For CCC(C)(C)n1nnnc1C(c1cc2cc(OC)ccc2[nH]c1=O)N1CCc2ccccc21 (centres undefined) the results were CAL PDZ FP-1 inactive.
`O=C(C1CCOCC1)N1CC(=O)N2[C@H](CO)[C@H](c3ccc(C#Cc4cccc(F)c4)cc3)[C@@H]2C1` gave DENV2 CPE rescue inactive, S100A4 inh HTS inactive, SIRT5 inh inactive and ERAP1 inh inactive.
For CC(=O)N1CCCc2cc(S(=O)(=O)N3CCN(C4CCCCC4)CC3)ccc21 the results were CAL PDZ FP-2 inactive.
For C[C@@H]1CCCCO[C@H](CN(C)C(=O)Nc2ccc(C(F)(F)F)cc2)[C@H](C)CN([C@@H](C)CO)C(=O)c2cc(NC(=O)Nc3ccc4c(c3)OCO4)ccc2O1 the results were DENV2 CPE rescue inactive, S100A4 inh HTS inactive, SIRT5 inh 15 and ERAP1 inh inactive.
For Cc1cc(C)nc(N(C#N)Cc2cccc([N+](=O)[O-])c2)n1 the results were CAL PDZ FP-1 inactive and CAL PDZ FP-2 46.
Screening COc1cccc(CNC(=O)C[C@H]2CC[C@@H](NC(=O)C3CCC3)[C@H](CO)O2)c1 returned DENV2 CPE rescue 35.5, S100A4 inh HTS inactive, SIRT5 inh inactive and ERAP1 inh inactive.
`N#Cc1ccc(-c2ccc([C@@H]3[C@@H]4CN(C(=O)Nc5ccc6c(c5)OCO6)C[C@H]3N4)cc2)cc1` gave DENV2 CPE rescue inactive.
For Cc1ccc(-c2ccc(S(=O)(=O)NCc3ccco3)cc2)cc1 the results were CAL PDZ FP-1 inactive, DENV2 CPE rescue inactive, S100A4 inh HTS inactive, SIRT5 inh inactive, CAL PDZ FP-2 active and ERAP1 inh inactive.
`C[C@H]1CN([C@@H](C)CO)C(=O)c2cccc(NC(=O)c3ccncc3)c2O[C@H]1CN(C)C(=O)Nc1ccc(C(F)(F)F)cc1` gave DENV2 CPE rescue inactive, S100A4 inh HTS inactive, SIRT5 inh inactive and ERAP1 inh inactive.
Cc1ccccc1-c1cnc2c(c1)C(=O)N([C@H](C)CO)C[C@@H](C)[C@H](CN(C)CC1CCOCC1)O2 was read as DENV2 CPE rescue inactive, S100A4 inh HTS inactive, SIRT5 inh inactive and ERAP1 inh inactive.
For Cc1ccc(OCCNC(=O)/C=C/c2ccccc2)cc1 the results were CAL PDZ FP-1 inactive, DENV2 CPE rescue 28, S100A4 inh HTS inactive, SIRT5 inh inactive, CAL PDZ FP-2 inactive and ERAP1 inh inactive.
Screening CC(C)NC(=O)N(C)C[C@H]1Oc2ncc(-c3ccccc3F)cc2C(=O)N([C@@H](C)CO)C[C@H]1C returned DENV2 CPE rescue inactive, S100A4 inh HTS inactive, SIRT5 inh inactive and ERAP1 inh inactive.
O=C(Nc1ccc2c(c1)[C@@H]1C[C@H](CC(=O)N3CCCCC3)O[C@@H](CO)[C@@H]1O2)NC1CCCCC1 was read as DENV2 CPE rescue 32, S100A4 inh HTS inactive, SIRT5 inh inactive and ERAP1 inh inactive.
Oc1c(C(Nc2cccc(C(F)(F)F)c2)c2ccncc2)ccc2cccnc12 (centres undefined) was read as CAL PDZ FP-1 inactive, DENV2 CPE rescue inactive, S100A4 inh HTS inactive, SIRT5 inh inactive, CAL PDZ FP-2 inactive and ERAP1 inh inactive.
For CO[C@@H]1CN(C)C(=O)c2cc(NC(=O)Nc3ccccc3)ccc2OC[C@@H](C)N(CC2CC2)C[C@@H]1C the results were DENV2 CPE rescue inactive, S100A4 inh HTS inactive, SIRT5 inh inactive and ERAP1 inh inactive.
Screening COc1ccc(S(=O)(=O)N(C)C[C@H]2OCCCC[C@H](C)Oc3ccc(NS(=O)(=O)c4ccc(C)cc4)cc3C(=O)N([C@@H](C)CO)C[C@H]2C)cc1 returned DENV2 CPE rescue inactive, S100A4 inh HTS inactive, SIRT5 inh 20 and ERAP1 inh inactive.
Cc1noc(C)c1S(=O)(=O)N(C)C[C@H]1OCCCC[C@@H](C)Oc2ccc(NS(C)(=O)=O)cc2C(=O)N([C@@H](C)CO)C[C@H]1C was read as DENV2 CPE rescue inactive, S100A4 inh HTS inactive, SIRT5 inh inactive and ERAP1 inh inactive.
